Assay results as given in article PMC3733499 (Thrombosis and haemostasis, 2013).
Changes are numbered by the printed parent chain. Numbers in names are those of the source. Values belong to the molecule of their own block, whether it stands above or below them. Where a SMILES comes first, the peptide text is derived from it.

Columns and labels:
[1] = tested on: prothrombinase (FXa/FVa); experiment: Purified component prothrombinase assay with FVa, without PL; assay type: biochemical, human; conditions: absence of PL; data not shown
[2] = target: T1, prothrombinase (FXa/FVa/PL) (Homo sapiens, UniProt P00742+P12259); experiment: Purified component prothrombinase assay with FVa and PL; assay type: biochemical; conditions: for FVa-dependent inhibition of prothrombinase activity: peptide preincubated 10 min with FVa/FXa/PL
[3] = tested on: mAb S4; experiment: Binding of mAb S4 to immobilized peptides; conditions: peptide coated at 20 μM, mAb S4 26 nM, anti-mouse IgG detection
Method in brief: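 Wells coated with peptide and blocked with I-Block; mAb S4 at 26 nM incubated in the wells. Bound antibody detected with anti-mouse IgG, then biotinylated secondary antibody, streptavidin-alkaline phosphatase and phosphatase substrate. Wash solution was HBS with 0.1% porcine skin gelatin and 2 mM CaCl2. Signal from noncoated blocked wells subtracted from coated wells.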

[4] = target: Factor Va (Homo sapiens) (UniProt P12259); conditions: cited from earlier work
[5] = target: Factor Xa (Homo sapiens) (UniProt P00742); conditions: cited from earlier work
[6] = tested on: platelet and fibrin deposition; conditions: PS infused without APC; ref [15]; cited from earlier work
[7] = target: T1, prothrombinase (FXa/FVa/PL); conditions: ref [9], cited from earlier work
[8] = tested on: FXa-induced clotting of PS-depleted plasma (PSdP); experiment: FXa-1-stage clotting assay without exogenous PL; assay type: cell-based, human; conditions: no exogenous PL, base clotting time 98 sec
Method in brief: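 Human PS-depleted plasma mixed with HBS-BSA containing purified human PS (up to 379 nM) with or without neutralizing mAb S4, plus FXa. No exogenous phospholipid added. Incubated 3 min at 37°C, recalcified with CaCl2 (33 mM stock), and clotting time measured on a coagulometer. FXa standard curves without PS (up to 19 pM as 100%) converted clotting times to % FXa activity.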

[9] = target: T2, Factor Va (human, UniProt P12259 29-737; P12259 1574-2224); experiment: ELISA
T2 sequence (looked up) 1: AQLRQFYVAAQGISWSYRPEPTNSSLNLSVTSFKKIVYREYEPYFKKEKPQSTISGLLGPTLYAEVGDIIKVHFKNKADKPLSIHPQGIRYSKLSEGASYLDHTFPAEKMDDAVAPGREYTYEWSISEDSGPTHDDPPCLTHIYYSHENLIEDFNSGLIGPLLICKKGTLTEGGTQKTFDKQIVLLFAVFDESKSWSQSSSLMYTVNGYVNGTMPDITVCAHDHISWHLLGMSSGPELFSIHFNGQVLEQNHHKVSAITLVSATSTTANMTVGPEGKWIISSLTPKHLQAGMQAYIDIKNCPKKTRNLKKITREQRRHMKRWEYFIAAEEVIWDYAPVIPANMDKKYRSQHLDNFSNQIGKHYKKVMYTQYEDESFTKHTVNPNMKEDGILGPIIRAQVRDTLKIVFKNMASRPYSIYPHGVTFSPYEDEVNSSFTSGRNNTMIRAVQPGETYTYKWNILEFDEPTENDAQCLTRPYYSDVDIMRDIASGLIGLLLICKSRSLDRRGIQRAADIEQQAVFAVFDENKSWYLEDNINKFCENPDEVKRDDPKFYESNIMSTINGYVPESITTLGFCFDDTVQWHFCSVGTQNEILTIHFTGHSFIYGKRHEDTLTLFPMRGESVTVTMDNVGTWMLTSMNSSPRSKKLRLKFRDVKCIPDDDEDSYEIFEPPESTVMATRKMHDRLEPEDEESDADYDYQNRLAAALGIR
T2 sequence (looked up) 2: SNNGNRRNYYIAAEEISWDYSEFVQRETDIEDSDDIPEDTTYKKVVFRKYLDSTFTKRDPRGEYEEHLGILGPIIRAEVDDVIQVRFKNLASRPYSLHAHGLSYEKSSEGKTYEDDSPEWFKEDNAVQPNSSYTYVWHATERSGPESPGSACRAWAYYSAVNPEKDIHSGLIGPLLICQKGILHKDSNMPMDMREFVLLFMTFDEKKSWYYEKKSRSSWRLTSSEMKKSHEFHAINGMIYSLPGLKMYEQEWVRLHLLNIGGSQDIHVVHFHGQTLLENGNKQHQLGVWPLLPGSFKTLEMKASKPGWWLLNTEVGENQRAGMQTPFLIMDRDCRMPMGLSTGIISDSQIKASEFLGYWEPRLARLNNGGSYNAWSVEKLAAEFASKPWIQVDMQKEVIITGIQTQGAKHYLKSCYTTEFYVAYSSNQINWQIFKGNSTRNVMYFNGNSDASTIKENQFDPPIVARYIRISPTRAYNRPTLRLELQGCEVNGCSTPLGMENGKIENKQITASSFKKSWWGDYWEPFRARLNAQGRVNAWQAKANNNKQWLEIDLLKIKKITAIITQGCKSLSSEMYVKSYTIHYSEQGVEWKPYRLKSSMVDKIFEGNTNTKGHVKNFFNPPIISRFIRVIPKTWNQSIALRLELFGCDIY

[10] = tested on: FVa; conditions: recombinant; ref [39]; cited from earlier work
[11] = tested on: FXa; conditions: recombinant; ref [39]; cited from earlier work
[12] = tested on: APC; conditions: recombinant; ref [39]; cited from earlier work
[13] = Thr37 to Met mutation; ref [28]; cited from earlier work
[14] = tested on: activated protein C (APC); conditions: Thr37 to Met mutation; ref [28]; cited from earlier work
[15] = target: T2, Factor Va; experiment: ELISA; remark: listed apart in the source
[16] = target: T2, Factor Va; experiment: ELISA; remark: listed apart in the source

T1 sequence (P00742 41-179 partner limits assumed, one chain of several): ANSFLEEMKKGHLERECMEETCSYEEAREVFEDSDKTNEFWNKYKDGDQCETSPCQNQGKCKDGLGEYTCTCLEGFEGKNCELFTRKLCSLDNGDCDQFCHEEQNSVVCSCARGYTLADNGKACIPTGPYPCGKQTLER
T1 sequence (P00742 235-488 partner limits assumed, one chain of several): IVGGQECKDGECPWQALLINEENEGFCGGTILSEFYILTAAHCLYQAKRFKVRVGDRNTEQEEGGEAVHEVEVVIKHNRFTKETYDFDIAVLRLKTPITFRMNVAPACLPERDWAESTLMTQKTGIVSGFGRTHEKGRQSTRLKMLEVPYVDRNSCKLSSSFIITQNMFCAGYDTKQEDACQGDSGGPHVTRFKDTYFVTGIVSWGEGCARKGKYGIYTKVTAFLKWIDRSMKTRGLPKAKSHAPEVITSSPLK
Factor Xa (Homo sapiens), sequence (P00742 235-488): as the sequence (P00742 235-488 partner limits assumed, one chain of several) above

Molecule: Phospholipase A2
Effect of phospholipase A2 on PS inhibition [1]: no effect on PS inhibition
Effect of phospholipase A2 on prothrombinase activity [1]: no effect on prothrombinase activity
Effect of phospholipase A2 on prothrombinase activity ([2]; mixtures that contained PL, data not shown): greatly diminished

FVa-dependent inhibition of prothrombinase activity [2]: did not inhibit prothrombinase
Molecule: PSP48: 14-mer peptide, PS residues 48–61 (LRSFQTGLFTAARQ; UniProt P07225 89-102, looked up, fragment)

Binding of mAb S4 to immobilized peptide [3]: detected
Molecule: 54–67: peptide representing PS residues 54–67 (TSR) (GLFTAARQSTNAYP; UniProt P07225 95-108, looked up, fragment)

Molecule: Protein S (from UniProt P07225)
Kd [4]: 33 nM
Kd [5]: 18 nM

FVa-dependent inhibition of prothrombinase activity [2]: did not inhibit prothrombinase
Molecule: PSP30: 14-mer peptide, PS residues 30–43 (VFENDPETDYFYPK; UniProt P07225 71-84, looked up, fragment)

IC50 [2]: 11000 nM
Inhibition of prothrombinase ([2]; 40 μM peptide): 90%
Molecule: CC(C)C[C@H](NC(=O)[C@H](CS)NC(=O)[C@@H](NC(=O)[C@H](CC(C)C)NC(=O)[C@H](Cc1ccc(O)cc1)NC(=O)[C@H](CCCCN)NC(=O)[C@@H]1CCCN1C(=O)[C@H](Cc1ccc(O)cc1)NC(=O)[C@H](Cc1ccccc1)NC(=O)[C@H](Cc1ccc(O)cc1)NC(=O)[C@H](CC(=O)O)NC(=O)[C@@H](N)[C@@H](C)O)C(C)C)C(=O)N[C@@H](CCCNC(=N)N)C(=O)N[C@@H](CO)C(=O)O [PSP37, TDYFYPKYLVCLRS] (H-TDYFYPKYLVCLRS-OH)

Molecule: PS: immunoaffinity-purified free plasma protein S retaining Zn^2+
Inhibition of platelet and fibrin deposition [6]: inhibited platelet and fibrin deposition
Vmax alteration by PS ([7]; at 60% inhibition): 2.2 fold
Km alteration by PS [7]: 2 fold
Maximal prolongation of clotting time by PS [8]: 95 s

binding result [9]: binds
B1: Protein S (natural protein, human, UniProt P07225 42-676, looked up)
chain: ANSLLEETKQGNLERECIEELCNKEEAREVFENDPETDYFYPKYLVCLRSFQTGLFTAARQSTNAYPDLRSCVNAIPDQCSPLPCNEDGYMSCKDGKASFTCTCKPGWQGEKCEFDINECKDPSNINGGCSQICDNTPGSYHCSCKNGFVMLSNKKDCKDVDECSLKPSICGTAVCKNIPGDFECECPEGYRYNLKSKSCEDIDECSENMCAQLCVNYPGGYTCYCDGKKGFKLAQDQKSCEVVSVCLPLNLDTKYELLYLAEQFAGVVLYLKFRLPEISRFSAEFDFRTYDSEGVILYAESIDHSAWLLIALRGGKIEVQLKNEHTSKITTGGDVINNGLWNMVSVEELEHSISIKIAKEAVMDINKPGPLFKPENGLLETKVYFAGFPRKVESELIKPINPRLDGCIRSWNLMKQGASGIKEIIQEKQNKHCLVTVEKGSYYPGSGIAQFHIDYNNVSSAEGWHVNVTLNIRPSTGTGVMLALVSGNNTVPFAVSLVDSTSEKSQDILLSVENTVIYRIQALSLCSDQQSHLEFRVNRNNLELSTPLKIETISHEDLQRQLAVLDKAMKAKVATYLGGLPDVPFSATPVNAFYNGCMEVNINGVQLDLDEAISKHNDIRAHSCPSVWKKTKNS

B2: K155E PS: recombinant K155E PS, prevalent Japanese mutation (protein, UniProt P07225 42-676, looked up, variant K155E)
Vitamin K-dependent protein S: B1 chain with K155E
Binding to FVa [10]: normal binding to FVa
Binding to FXa [11]: defective binding to FXa and to APC
Binding to APC [12]: defective binding to FXa and to APC

B3: T37M PS: recombinant PS with mutation of Thr37 to Met (protein, UniProt P07225 42-676, looked up, variant T37M)
Vitamin K-dependent protein S: B1 chain with T37M
Affinity for phospholipids [13]: diminished affinity for phospholipids
Decrease in APC cofactor activity [14]: 3.6 fold

IC50 [15]: 15000 nM
Kd [16]: 14 nM
Molecule: TDYFYPKYLVCLRS [Peptide PSP37 (protein S residues 37-50)]
